Most compounds without a hit are left out; they make up all but 2.7% or so of the library.
Wee1 stabilizer: human Wee1 degradation inhibition, primary screen; P30291; HeLa Luc-Wee1K328M stability, luciferase luminescence; 100% = proteasome inhibitor MG132 effect; reporter increase, % at 5 µM; 220,000 compounds, 1.2% hits; AID 1321;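 active = activation above the mean of all tested compounds plus 3 SD, set per screening run, cut at about 8.8% in these data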;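 note: cells exposed to compound for 20 h before luminescence read; 0% = DMSO alone and 100% = MG132 at 30 µM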
L929 necroptosis: blocks zVAD induced death of L929 cells; L929 zVAD necroptosis rescue, ATP luminescence, 24 h; with zVAD 60 µM; viability rescue, % at 10 µM; 220,000 compounds, 0.38% hits; AID 1377;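 active = activation, scaled between plate controls, above about 75%, limit read from the data; inactive = activation under that limit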;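 note: 0% = zVAD with DMSO and 100% = DMSO alone without zVAD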
TNF death inh: inhibitors of TNF-alpha induced necroptosis in Jurkat FADD-/- cells; Jurkat FADD-/- TNF necroptosis rescue, ATP luminescence, 24 h; 0 = TNF only, 100 = no-TNF cells; AID 463075; 220,000 compounds, 0.068% hits; activation (protection from cell death), % at 10 µM;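 active = activation, meaning protection from cell death, of at least 50% relative to plate controls; inactive = activation below 50%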;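 note: necroptosis triggered by 40 ng/mL TNF-alpha added together with compound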
PfM18AAP inh-1: PfM18AAP enzyme inhibition | recombinant PfM18AAP, H-Glu-NHMec fluorogenic cleavage | inhibition, % at 7.35 µM | 290,000 compounds, 1.2% hits;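 active = inhibition above the campaign mean inhibition over all tested compounds plus 3 SD, cut at about 28% in these data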;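 note: 0% = plate median of test compound wells and 100% = 2 mM ZnCl2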
p97 inhibitor: blocks human p97 ATPase activity; recombinant p97 ATPase, Kinase-Glo ATP luminescence, 3 h; inhibition, % at 8 µM; 220,000 compounds, 0.42% hits; in the data active = inhibition above about 15%;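 note: 0% = DMSO vehicle and 100% = wells lacking enzyme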
Target sequence (P55072 whole entry, looked up): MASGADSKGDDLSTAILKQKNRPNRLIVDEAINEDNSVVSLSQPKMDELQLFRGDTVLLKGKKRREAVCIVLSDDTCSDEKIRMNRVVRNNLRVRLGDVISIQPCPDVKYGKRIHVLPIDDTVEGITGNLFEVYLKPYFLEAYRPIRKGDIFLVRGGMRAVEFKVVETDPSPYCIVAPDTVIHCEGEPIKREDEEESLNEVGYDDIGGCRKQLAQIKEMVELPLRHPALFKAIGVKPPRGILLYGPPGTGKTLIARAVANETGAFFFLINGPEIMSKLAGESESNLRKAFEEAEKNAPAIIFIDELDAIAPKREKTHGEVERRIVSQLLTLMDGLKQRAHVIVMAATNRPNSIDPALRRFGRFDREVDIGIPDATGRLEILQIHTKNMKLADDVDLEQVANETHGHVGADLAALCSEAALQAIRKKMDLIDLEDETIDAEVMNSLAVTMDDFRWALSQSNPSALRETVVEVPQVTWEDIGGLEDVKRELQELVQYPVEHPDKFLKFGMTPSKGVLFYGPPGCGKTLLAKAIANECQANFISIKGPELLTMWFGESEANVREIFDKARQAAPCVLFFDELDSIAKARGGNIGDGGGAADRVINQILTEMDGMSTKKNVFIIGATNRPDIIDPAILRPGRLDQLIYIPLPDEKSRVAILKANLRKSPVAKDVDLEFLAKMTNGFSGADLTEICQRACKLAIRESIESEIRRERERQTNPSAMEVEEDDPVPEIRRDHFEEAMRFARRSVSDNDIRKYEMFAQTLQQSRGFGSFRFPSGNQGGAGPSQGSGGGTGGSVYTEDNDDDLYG
RBBP9 inh: inhibitors of human serine hydrolase RBBP9. O75884. recombinant RBBP9, FP-Rh probe fluorescence polarization. inhibition, % at 7.94 µM. AID 1515. 220,000 compounds, 0.2% hits;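 active = inhibition above the campaign mean of all tested compounds plus 3 SD, cut at about 14% in these data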;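 note: plate controls were DMSO wells with RBBP9 for no effect and wells lacking RBBP9 protein for full effect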
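system = RBBP9 protein | input = RBBP9 at 2.5 µM in dispensed solution, before mixing | measured by = fluorescence polarization (mP), excitation 525 nm, emission 598 nm | incubation = enzyme-compound preincubation 30 min, then probe labeling 45 min, 25 °C | buffer or medium = Tris-NaCl-Pluronic buffer, pH 8.0 | compound = single dose 7.94 µM | also added = FP-Rh probe, 375 nM dispensing solution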
PfM18AAP inh-2: PfM18AAP inhibition, confirmation; shares compounds with PfM18AAP inh-1; recombinant PfM18AAP, H-Glu-NHMec fluorogenic cleavage; inhibition, % at 7.35 µM; 2,400 compounds, 28% hits; AID 2170;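 active = mean inhibition over replicate wells above the hit cutoff set for the earlier primary screen, cut at about 29% in these data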;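 note: 0% = median of test compound wells and 100% = 2 mM ZnCl2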
CTSL1 counter: counter-screen for PFM18AAP inhibitors: confirmation of human cathepsin L inhibitors | shares compounds with PfM18AAP inh-1 | 2,400 tested, under 10 active | purified cathepsin L1, Z-Leu-Arg-MCA fluorescence | inhibition, % at 5.96 µM | AID 2178;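 active = average inhibition across replicates above the hit cutoff set in the earlier primary screen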;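 note: 0% = median of test compound wells and 100% = Z-Phe-Ala-diazomethylketone 1 µM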
An asterisk follows results filed as active; . = no result given.

SMILES | Wee1 stabilizer | L929 necroptosis | TNF death inh | PfM18AAP inh-1 | p97 inhibitor | RBBP9 inh | PfM18AAP inh-2 | CTSL1 counter
Oc1c(Br)cccc1/C=N/c1ncn[nH]1 | . | . | . | 62.6* | . | . | 55.1* | -0.7
O=c1c2ccccc2sn1-c1cc(S(=O)(=O)N2CCOCC2)ccc1N1CCCC1 | -2.1 | -1.1 | -3.5 | 41.2* | -0.4 | 10.3 | 26.7 | -1.2
CCc1ccc(-c2cc(C(=O)Nn3cnnc3)c3ccccc3n2)cc1 | -3.8 | -2.8 | -7.2 | 43.0* | -23.2 | -0.5 | 46.4* | -1.3
Oc1ccc(N2CCN(CC(O)c3ccccc3)CC2)cc1 (centres undefined) | . | . | . | 51.5* | . | . | -21.8 | 0.2
CC(/C=C/c1ccccc1)=N\Nc1nc(C)cc(C)n1 | -1.6 | . | 1.6 | 38.6* | -5.6 | -8.8 | -35.5 | -1.1
Cc1cc(C)cc(C(=O)NCCCN2CCOCC2)c1 | . | . | . | -5.0 | . | . | . | .
N#CC1=C(N)Oc2n[nH]c(-c3cccnc3)c2C1c1ccc([N+](=O)[O-])o1 (centres undefined) | -1.0 | 0.1 | -3.7 | 33.1* | 11.2 | 2.2 | -36.4 | -5.4
COc1ccc(C=O)cc1OS(=O)(=O)c1ccc(NC(C)=O)cc1 | 0.9 | 0.0 | -3.5 | 3.5 | -6.6 | -7.7 | . | .
Cc1ccc(N2C(=N)/C(=C3/Nc4ccccc4S3)C(c3ccccc3)C2=O)cc1 (centres undefined) | 1.2 | -0.7 | -3.7 | 2.5 | 3.5 | -1.9 | . | .
O=C1CCCC/C1=C\Nc1ccc(C(=O)O)c(O)c1 | -0.3 | 0.5 | -1.2 | 33.1* | 4.9 | 1.0 | -18.8 | 2.2
COc1ccc(CN2CN(c3ccc(Cl)cc3)C(=O)N(n3cnnc3)C2)cc1 | -1.6 | -0.1 | -0.3 | 50.7* | 2.6 | -2.9 | 40.4* | -2.2
Cc1cc(NCCCn2ccnc2)n2ncc(-c3ccc(Cl)cc3)c2n1 | 5.9 | 72.0 | -4.2 | -0.7 | -6.2 | -1.6 | . | .
Cc1ccc2[nH]c(=O)c(CN(CCCN(C)C)C(=S)NCCc3ccccc3)cc2c1 | -1.1 | 2.1 | 0.2 | 3.7 | -0.5 | 11.4 | . | .
CCC(CC)c1nnc(NC(=O)Cc2cccs2)s1 | 0.4 | 8.0 | 0.0 | 39.5* | 5.1 | 3.9 | -33.0 | 1.5
Cc1ccc(Cl)cc1NC(=S)N(CCN(C)C)C(C)c1ccccn1 (centres undefined) | -0.1 | -1.0 | 1.0 | 0.8 | 0.8 | -7.7 | . | .
COc1ccc(OC)c(CCNC(=O)Cn2sc3nc(C)cc(C)c3c2=O)c1 | -0.8 | 0.1 | -3.5 | 51.2* | -0.6 | 8.6 | 18.7 | 0.0
O=C(Nc1nc(=O)c2ccccc2s1)c1ccc(F)cc1 | 3.1 | 0.1 | -0.3 | 41.5* | 3.7 | 7.2 | -32.1 | -0.9
N#Cc1c(Nc2ccccc2C(F)(F)F)s[nH]c1=O | -1.5 | -0.4 | -22.3 | 36.0* | 4.6 | -6.0 | 1.9 | -6.2
CC1CC(C)(C)CC2(C1)NC(=S)N(c1ccccc1)N2 (centres undefined) | 0.4 | -0.9 | -0.3 | 36.1* | 2.7 | 1.7 | -48.2 | -13.9
Cc1cc(C)c2c(=O)n(CC(=O)Nc3cccc(Cl)c3C)sc2n1 | -2.0 | -0.1 | -3.9 | 63.3* | 4.7 | -6.9 | 40.7* | 3.2
O=C(CSc1ncn[nH]1)c1ccccc1 | -1.8 | -0.5 | -1.9 | 41.9* | 4.2 | 4.0 | 53.4* | -4.0
COc1cccc(NC(=O)NNC(=O)CCc2ccc(O)c(O)c2)c1 | . | . | . | 73.2* | . | . | 52.0* | 0.7
CCC(=O)/C=C1/Sc2ccc(OC)cc2N1CC | -3.4 | 0.9 | -1.7 | 26.9 | 1.5 | -0.8 | . | .
O=C(Nc1ccc(F)cc1F)c1csc(-c2ccncc2)n1 | -0.7 | 1.4 | -0.1 | -3.9 | -7.2 | -0.2 | . | .
COc1ccc(CN(C(=O)CCC(=O)Nc2cc(C)on2)C(C(=O)NC(C)(C)C)c2cccc(OC)c2OC)cc1 (centres undefined) | . | . | . | -9.0 | . | . | . | .
SMILES | Wee1 stabilizer | L929 necroptosis | TNF death inh | PfM18AAP inh-1 | p97 inhibitor | RBBP9 inh | PfM18AAP inh-2 | CTSL1 counter
Cc1ncc(CO)c(/C=N/NC(=O)c2ccccc2Br)c1O | 6.2 | 4.2 | -1.6 | 34.8* | 6.2 | 0.6 | -14.1 | 3.7
O=C(Nc1ccc(N=Nc2ccccc2)c(NC(=O)C2CCCO2)c1)C1CCCO1 (centres undefined) | 4.0 | 6.2 | 4.1 | -5.6 | 2.1 | -2.3 | . | .
O=S(=O)(c1cnc(Cl)c(Cl)c1)N1CCN(c2ncccn2)CC1 | -0.6 | -1.9 | 1.0 | 0.8 | 6.5 | -3.5 | . | .
Oc1ccc(C2=Nn3c(nnc3-c3ccco3)SC2)cc1O | 0.4 | 18.1 | -9.8 | 74.6* | 11.9 | 3.4 | 59.5* | -1.4
O=C(Nc1ccccc1)c1cc([N+](=O)[O-])ccc1Cl | . | 0.4 | 1.8 | . | . | . | . | .
Cc1cccc(NC(=O)CSc2nc3[nH]ncc3c(=O)[nH]2)c1C | -0.7 | 0.4 | 1.7 | 41.8* | 1.3 | -9.6 | 27.7 | -4.3
COC(=O)c1ccc(C(c2c(C)[nH][nH]c2=O)c2c(C)[nH][nH]c2=O)cc1 | . | . | . | 14.6 | . | . | . | .
O=C(/C=C/NCc1cccnc1)c1ccc(-c2ccccc2)cc1 | . | . | . | 3.6 | . | . | . | .
CCn1c(C)c(CS(=O)(=O)c2ccccc2)[nH]c1=O | -0.3 | 6.5 | 0.5 | -8.7 | 3.6 | -0.5 | . | .
COc1ccc(C(C(=O)NC2CCCCC2)N(C(=O)CCl)c2cccc(Cl)c2)cc1 (centres undefined) | -0.4 | 1.3 | -15.0 | 2.1 | 1.8 | -0.1 | . | .
Nc1cccc(S(=O)(=O)Nc2ccccc2)c1 | -0.1 | 1.2 | 8.9 | 1.4 | 5.5 | -3.7 | . | .
O=c1cc(-c2ccc(O)c(O)c2)oc2cc(O)c(C3OC(CO)C(O)C(O)C3O)c(O)c12 (centres undefined) | -2.1 | -0.5 | 0.6 | 68.4* | 3.9 | -12.9 | 33.9* | 1.6
Cc1ccc(NC(=O)c2ccc(S(=O)(=O)NCc3cccnc3)cc2)c(C)c1 | . | . | . | 0.2 | . | . | . | .
COC(=O)c1ccccc1NCc1cc(=O)oc2cc(O)c(O)cc12 | . | . | . | 34.0* | . | . | -4.8 | 7.8
COc1ccc(OC)c(NC(=O)NNC(=O)c2cc3occc3[nH]2)c1 | . | . | . | 56.4* | . | . | 35.2* | 1.4
Cc1cc2sc3nc(=O)n(-c4ccccc4)c(=O)n3c2cc1C | 2.6 | 2.2 | 1.3 | 4.8 | -0.8 | -4.7 | . | .
O=C(Cc1ccccc1)Nc1nc(=O)c2ccccc2s1 | 1.8 | -0.2 | 2.4 | 39.8* | 5.1 | -7.6 | -52.5 | -11.0
Cc1sc(NC(=O)C2CCCO2)c(C(N)=O)c1C (centres undefined) | 2.2 | 1.2 | -0.2 | 37.3* | -5.9 | -9.3 | -22.5 | 0.3

Screens (PubChem)
